PAFAH1B3 inh: PAFAH1B3 enzyme inhibitors, primary screen, biochemical, fluorescence polarization, human; recombinant PAFAH1B3, FP-rhodamine probe; inhibition, % at 3.39 µM; actives 0.28% (n = 340,000); AID 492972, 2010;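 active means inhibition above the screen-wide average of all tested compounds plus 3 SD, cut at about 25% in these data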;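 further: 0% = enzyme with DMSO only and 100% = wells lacking PAFAH1B3 protein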
NR3A LBD binder: binders of NR3A ligand-binding domain, primary screen, biophysical, differential scanning fluorimetry, uHTS. Glutamate receptor ionotropic, NMDA 3A (GRIN3A) ligand-binding domain. NR3A LBD differential scanning fluorimetry, Tm shift; 0% = protein alone, 100% = glycine-bound protein. Tm shift relative to glycine control, % at 25 µM. actives 2.5% (n = 340,000). AID 1259313, 2017;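 active means melting temperature shift of at least 10% of the positive control shift, at one fixed dose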
PAFAH2 FP inh: PAFAH2 enzyme inhibitors, primary screen, biochemical, fluorescence polarization, human | Platelet-activating factor acetylhydrolase 2, cytoplasmic (Homo sapiens), Q99487 | recombinant PAFAH2, FP-rhodamine activity probe | inhibition, % at 3.39 µM | actives 0.99% (n = 340,000) | AID 492956, 2010;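 active means inhibition above the mean over all tested compounds plus 3 SD, cut at about 30% in these data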;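 further: inhibitors block probe labeling of enzyme so polarization drops; 0% = enzyme with DMSO and 100% = wells lacking PAFAH2 protein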
PAFAH1B2 FP inh: PAFAH1B2 enzyme inhibitors, primary screen, biochemical, fluorescence polarization, human; Platelet-activating factor acetylhydrolase IB subunit alpha2 (Homo sapiens), P68402; recombinant PAFAH1B2, FP-rhodamine activity probe; inhibition, % at 3.39 µM; actives 1.2% (n = 340,000); AID 492953, 2010;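 active means inhibition above the mean of all tested compounds plus 3 SD, cut at about 24% in these data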;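 further: 0% = enzyme with DMSO and 100% = wells lacking PAFAH1B2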
UCH37 inh: inhibitors of human UCH37 deubiquitinase, primary screen, biochemical, Ub-AMC cleavage, fluorescence; purified proteasome/UCH37; inhibition, % (no concentration beside the values); actives 0.33% (n = 330,000);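 active means mean inhibition over replicate wells above about 20%, limit read from the data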;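 further: 0% = compound-free wells with enzyme and 100% = wells lacking proteasome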
Target sequence (Q9Y5K5 whole entry, looked up): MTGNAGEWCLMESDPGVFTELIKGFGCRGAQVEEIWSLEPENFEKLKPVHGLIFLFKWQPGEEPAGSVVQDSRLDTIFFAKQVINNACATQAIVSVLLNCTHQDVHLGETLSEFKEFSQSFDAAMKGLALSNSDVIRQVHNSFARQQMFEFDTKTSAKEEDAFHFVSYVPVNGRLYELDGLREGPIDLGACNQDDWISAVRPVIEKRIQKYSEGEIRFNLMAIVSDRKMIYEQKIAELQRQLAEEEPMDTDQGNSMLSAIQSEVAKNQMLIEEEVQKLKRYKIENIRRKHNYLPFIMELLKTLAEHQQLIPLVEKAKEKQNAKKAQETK
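Material: Human UCH37 enzyme supplied as purified proteasome complex | Schedule: 30 min preincubation with enzyme, 25 min cleavage at room temperature | Detection: AMC fluorescence 355/460 nm | Measure: % inhibition of Ub-AMC cleavage fluorescence | Controls: Wells without proteasome as full block, compound-free enzyme plus substrate as uninhibited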
pPAFAH inh: pPAFAH enzyme inhibitors, primary screen, biochemical, fluorescence polarization, human | Platelet-activating factor acetylhydrolase (Homo sapiens), Q13093 | recombinant pPAFAH, FP-rhodamine probe fluorescence polarization | inhibition, % at 3.39 µM | actives 1.5% (n = 330,000);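 active means inhibition above the mean inhibition across the screen plus 3 SD, cut at about 25% in these data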;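 further: inhibitors block binding of the rhodamine activity-based probe so polarization drops; 0% = enzyme with DMSO and 100% = wells lacking pPAFAH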
Starred values were filed as active, the others as inactive. Shown are actives, neighbours in structure and some others; about 4.8% of the full set was active somewhere.

How did CC(C)c1ccc(C(=O)NN2C(=O)C3CCCCC3C2=O)cc1 (stereo not given) do in these assays?
PAFAH1B3 inh: 7; NR3A LBD binder: 25*; PAFAH2 FP inh: 5; PAFAH1B2 FP inh: 2; UCH37 inh: 0; pPAFAH inh: 5

What do the screens show for `CN(C)C1CCN(Cc2cc(COCc3ccccc3)c3cccnc3c2O)C1` (stereo not given)?
PAFAH1B3 inh: 17; NR3A LBD binder: -1; PAFAH2 FP inh: 6; PAFAH1B2 FP inh: 5; UCH37 inh: 1; pPAFAH inh: 25*

How did CCOC(=O)C1=C(O)/C(=C\c2ccc(CNS(=O)(=O)c3ccc(Br)cc3)o2)N=C1C do in these assays?
PAFAH1B3 inh: 10; NR3A LBD binder: -3; PAFAH2 FP inh: -3; PAFAH1B2 FP inh: 8; UCH37 inh: 1; pPAFAH inh: 28*

What do the screens show for `Cc1ccc(S(=O)(=O)N2[C@@H](c3ccc(C(C)(C)C)cc3)C(C(=O)O)=CC[C@H]2c2ccc(Cl)c(Cl)c2)cc1`?
PAFAH1B3 inh: -8; NR3A LBD binder: -6; PAFAH2 FP inh: -6; PAFAH1B2 FP inh: 76*; UCH37 inh: 12; pPAFAH inh: 19

Results for O=C(N/N=C/C(Br)=C/c1ccccc1)c1cc(-c2ccco2)[nH]n1 ?
PAFAH1B3 inh: -16; NR3A LBD binder: 22*; PAFAH2 FP inh: -15; PAFAH1B2 FP inh: -11; pPAFAH inh: 12

What do the screens show for `O=C(CNc1ccccc1)NN=Cc1cn(-c2ccccc2)nc1-c1ccccc1`?
UCH37 inh: 0

How did CC(C)c1c(C(=O)N/N=C2\CCc3ccccc32)nnn1-c1nonc1N do in these assays?
PAFAH1B3 inh: 5; NR3A LBD binder: 10*; PAFAH2 FP inh: -2; PAFAH1B2 FP inh: 4; pPAFAH inh: 7

Results for O=C(N/N=C/c1ccc(N2CCCC2)c([N+](=O)[O-])c1)c1cccnc1 ?
PAFAH1B3 inh: 2; NR3A LBD binder: -2; PAFAH2 FP inh: -6; PAFAH1B2 FP inh: 8; pPAFAH inh: 2

Results for CCCCCCCCN1[C@@H](CC(=O)O)c2ccc(C(F)(F)F)cc2S1(=O)=O ?
PAFAH1B3 inh: 1; NR3A LBD binder: -13; PAFAH2 FP inh: 14; PAFAH1B2 FP inh: 31*; UCH37 inh: -1; pPAFAH inh: 11

Results for CCOc1ccc(C=Nn2cnnc2)cc1 ?
UCH37 inh: 2

Results for CCCOc1ccc(C=NNc2ccc(C(=O)O)cc2)c(OCCC)c1 ?
UCH37 inh: -11

Results for CC(=O)NCc1cccc(CNC(C)=O)n1 ?
PAFAH1B3 inh: 3; NR3A LBD binder: 0; PAFAH2 FP inh: -4; PAFAH1B2 FP inh: -3; UCH37 inh: 5; pPAFAH inh: 1

Results for O=C(Nc1cccc(Cl)c1)Nc1ccon1 ?
PAFAH1B3 inh: 7; NR3A LBD binder: 0; PAFAH2 FP inh: -2; PAFAH1B2 FP inh: -3; UCH37 inh: 1; pPAFAH inh: -4

How did CCc1nc(N)nc(N)c1-c1ccc(N(C)Cc2ccccc2)c([N+](=O)[O-])c1 do in these assays?
PAFAH1B3 inh: 6; NR3A LBD binder: 13*; PAFAH2 FP inh: 3; PAFAH1B2 FP inh: 6

How did COC(=O)c1cc(NC(=O)Nc2cccc(Cl)c2)ccc1Cl do in these assays?
PAFAH1B3 inh: -61; NR3A LBD binder: 38*; PAFAH2 FP inh: -46; PAFAH1B2 FP inh: -24; UCH37 inh: 2; pPAFAH inh: -55

Source: PubChem (several laboratories)
